The values below come from ChEMBL document CHEMBL4028900, “Design of Novel 3-Pyrimidinylazaindole CDK2/9 Inhibitors with Potent In Vitro and In Vivo Antitumor Efficacy in a Triple-Negative Breast Cancer Model” (J Med Chem, 2017).

≈ marks a conversion by molar mass, not a printed value.

In data set [1] the test system is Ehrlich. The data set is described as follows: Antitumor activity against Swiss mouse EAC cells allografted in Swiss mouse assessed as tumor growth inhibition at 22 mg/kg, ip administered for 13 days measured on day 13 post last dose relative to control. Format: functional. The note with it: 312 h, read-out: TGI.
The test system of data set [2] is Mus musculus. Put plainly: Toxicity in Swiss mouse allografted with Swiss mouse EAC cells assessed as body weight at 22 mg/kg, ip administered for 13 days measured on day 13 post last dose (reference value: 28.7 g). Format: organism-based. As to conditions: in vivo, 312 h.
The subject of data set [3] is Mus musculus. Put plainly: Toxicity in Swiss mouse allografted with Swiss mouse EAC cells assessed as body weight at 22 mg/kg, ip administered for 9 days measured on day 9 post last dose (reference value: 27.9 g). As to conditions: in vivo, 216 h. Format: organism-based.
Data set [4] has as its system Mus musculus. The data set is described as follows: Toxicity in Swiss mouse allografted with Swiss mouse EAC cells assessed as body weight at 22 mg/kg, ip administered for 5 days measured on day 5 post last dose (reference value: 27.1 g). Type of data set: organism-based. As to conditions: in vivo, 120 h.
The test system of data set [5] is Mus musculus. Put plainly: Toxicity in Swiss mouse allografted with Swiss mouse EAC cells assessed as mortality at 22 mg/kg, ip administered for 9 to 13 days. Type of data set: organism-based. The note with it: in vivo.
Data set [6] concerns Mus musculus. Put plainly: Toxicity in Swiss mouse allografted with Swiss mouse EAC cells assessed as body weight at 22 mg/kg, ip measured on day 1 (reference value: 26.2 g). Type of data set: organism-based. The note with it: in vivo.
Data set [7] can be described thus: Plasma concentration in BALB/c mouse at 2.5 mg/kg, iv at 2 hrs by LC/MS-MS analysis. Format: ADME, organism-based.
Data set [8] in a line: Plasma concentration in BALB/c mouse at 5 mg/kg, ip at 2 hrs by LC/MS-MS analysis. Format: ADME, organism-based.
For data set [9], the system named is Mus musculus. The data set is described as follows: Half life in BALB/c mouse at 5 mg/kg, ip by LC/MS-MS analysis. The note with it: in vivo. Type of data set: ADME, organism-based.
Data set [10] concerns Mus musculus. The data set is described as follows: AUC (0 to infinity) in BALB/c mouse at 5 mg/kg, ip by LC/MS-MS analysis. Type of data set: ADME, organism-based. Also noted: dose 5 mg/kg, route intraperitoneal, time infinity. The note with it: in vivo.
A short description of data set [11]: AUC (0 to t) in BALB/c mouse at 5 mg/kg, ip by LC/MS-MS analysis. Format: ADME, organism-based. As to conditions: in vivo.
The nature of data set [12]: AUC (0 to infinity) in BALB/c mouse at 2.5 mg/kg, iv by LC/MS-MS analysis. Format: ADME, organism-based. As to conditions: in vivo. Also on record: dose 2.5 mg/kg, time infinity, route intravenous.
The nature of data set [13]: AUC (0 to t) in BALB/c mouse at 2.5 mg/kg, iv by LC/MS-MS analysis. As to conditions: in vivo. Format: ADME, organism-based.
The nature of data set [14]: Plasma concentration in BALB/c mouse at 5 mg/kg, ip at 0.25 hrs by LC/MS-MS analysis. Type of data set: ADME, organism-based.
Data set [15] is described as follows: Half life in BALB/c mouse at 2.5 mg/kg, iv by LC/MS-MS analysis. Type of data set: ADME, organism-based. As to conditions: in vivo.
Data set [16] is described as follows: Plasma concentration in BALB/c mouse at 5 mg/kg, ip at 4 hrs by LC/MS-MS analysis. Format: ADME, organism-based.
The nature of data set [17]: Clearance in BALB/c mouse at 2.5 mg/kg, iv by LC/MS-MS analysis. Format: ADME, organism-based. The note with it: in vivo.
A short description of data set [18]: Volume of distribution in BALB/c mouse at 2.5 mg/kg, iv by LC/MS-MS analysis. Format: ADME, organism-based. The note with it: in vivo.
Data set [19] in a line: Plasma concentration in BALB/c mouse at 2.5 mg/kg, iv at 0.5 hrs by LC/MS-MS analysis. Type of data set: ADME, organism-based.
Data set [20] can be described thus: Plasma concentration in BALB/c mouse at 2.5 mg/kg, iv at 0.25 hrs by LC/MS-MS analysis. Type of data set: ADME, organism-based.
Data set [21] can be described thus: Plasma concentration in BALB/c mouse at 5 mg/kg, ip at 0.5 hrs by LC/MS-MS analysis. Type of data set: ADME, organism-based.
The test system of data set [22] is 4T1. The data set is described as follows: Antitumor activity against mouse 4T1 cells allografted in iv dosed Balb/C mouse assessed as tumor growth inhibition administered every 3 days for 21 days measured 2 times for every week during dosing. Type of data set: functional, organism-based. In a few lines:
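4T1 cells were grown in RPMI-1640 with 10% FBS, pyruvate and NEAA at 37 °C and 5% CO2. Female Balb/C mice received 1×10^6 cells into the second mammary fat pad. At about 100 mm3, mice were grouped five per group and dosed by tail vein in 200 µL (PBS diluent) every three days for 21 days. Tumor volume (L×B²/2, caliper) and body weight were taken twice weekly. The experiment was repeated twice.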

A short description of data set [23]: Initial concentration in BALB/c mouse at 2.5 mg/kg, iv by LC/MS-MS analysis. Format: ADME, organism-based. As to conditions: in vivo.
The subject of data set [24] is Mus musculus. Put plainly: Volume of distribution in BALB/c mouse at 5 mg/kg, ip by LC/MS-MS analysis. Type of data set: ADME, organism-based. The note with it: in vivo.
The nature of data set [25]: Plasma concentration in BALB/c mouse at 5 mg/kg, ip at 1 hr by LC/MS-MS analysis. Format: ADME, organism-based.
A short description of data set [26]: Plasma concentration in BALB/c mouse at 2.5 mg/kg, iv at 1 hr by LC/MS-MS analysis. Type of data set: ADME, organism-based.
A short description of data set [27]: Plasma concentration in BALB/c mouse at 2.5 mg/kg, iv at […] by LC/MS-MS analysis. Type of data set: ADME, organism-based.
The test system of data set [28] is Mus musculus. The data set is described as follows: Clearance in BALB/c mouse at 5 mg/kg, ip by LC/MS-MS analysis. Format: ADME, organism-based. As to conditions: in vivo.
For data set [29], the system named is MCF7. The data set is described as follows: Antiproliferative activity against human MCF7 cells.
The subject of data set [30] is MDA-MB-468. The data set is described as follows: Antiproliferative activity against human MDA-MB-468 cells.
Data set [31] in a line: Antiproliferative activity against HEK cells. As to conditions: Homo sapiens, HEK293.
Data set [32] deals with 4T1. Put plainly: Antiproliferative activity against mouse 4T1 cells after 24 hrs by MTT assay. The note with it: 4T1, 24 h.
The nature of data set [33]: Thermodynamic equilibrium solubility of the compound in SIF.
Data set [34] in a line: Thermodynamic equilibrium solubility of the compound in PBS.
A short description of data set [35]: Thermodynamic equilibrium solubility of the compound in water.
Data set [36] can be described thus: Plasma concentration in BALB/c mouse at 2.5 mg/kg, iv at 4 hrs by LC/MS-MS analysis. Format: ADME, organism-based.
Data set [37] has as its system T47D. The data set is described as follows: Antiproliferative activity against human T47D cells after 72 hrs by SRB assay.
Data set [38] is described as follows: Thermodynamic equilibrium solubility of the compound in SGF.
In data set [39] the target is CDK9/cyclin T1 (Homo sapiens, UniProt P50750). Type of data set: protein-complex assay.
Sequence of CDK9/cyclin T1 (O60563 whole entry): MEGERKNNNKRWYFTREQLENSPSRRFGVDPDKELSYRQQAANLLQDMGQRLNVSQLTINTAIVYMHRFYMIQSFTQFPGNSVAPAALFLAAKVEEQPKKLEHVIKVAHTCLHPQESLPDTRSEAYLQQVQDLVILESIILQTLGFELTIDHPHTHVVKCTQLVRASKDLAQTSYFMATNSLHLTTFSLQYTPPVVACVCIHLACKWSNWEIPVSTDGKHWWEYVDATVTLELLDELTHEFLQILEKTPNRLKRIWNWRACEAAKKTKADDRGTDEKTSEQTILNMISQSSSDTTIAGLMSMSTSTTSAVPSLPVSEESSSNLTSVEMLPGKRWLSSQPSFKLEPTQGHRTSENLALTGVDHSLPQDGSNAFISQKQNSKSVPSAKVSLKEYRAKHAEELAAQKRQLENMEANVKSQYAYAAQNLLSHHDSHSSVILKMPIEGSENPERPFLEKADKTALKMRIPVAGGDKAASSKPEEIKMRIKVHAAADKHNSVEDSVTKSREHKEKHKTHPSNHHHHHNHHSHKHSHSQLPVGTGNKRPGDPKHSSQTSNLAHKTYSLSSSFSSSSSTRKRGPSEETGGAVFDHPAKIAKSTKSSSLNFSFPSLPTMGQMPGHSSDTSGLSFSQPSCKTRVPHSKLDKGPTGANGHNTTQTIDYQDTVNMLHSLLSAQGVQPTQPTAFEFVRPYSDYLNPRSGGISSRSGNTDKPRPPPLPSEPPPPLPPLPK
Sequence of CDK9/cyclin T1 (P50750 whole entry): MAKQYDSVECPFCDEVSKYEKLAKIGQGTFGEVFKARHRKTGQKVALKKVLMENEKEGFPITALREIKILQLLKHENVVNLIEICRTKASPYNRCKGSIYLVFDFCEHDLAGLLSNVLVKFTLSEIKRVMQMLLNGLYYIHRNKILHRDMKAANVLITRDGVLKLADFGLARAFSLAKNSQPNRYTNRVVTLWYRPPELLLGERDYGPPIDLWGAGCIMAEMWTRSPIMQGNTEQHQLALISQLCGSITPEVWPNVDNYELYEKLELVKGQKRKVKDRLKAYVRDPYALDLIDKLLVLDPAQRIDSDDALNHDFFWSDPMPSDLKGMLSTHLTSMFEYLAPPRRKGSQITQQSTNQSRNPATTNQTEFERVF
Data set [40] concerns HCT-116. Put plainly: Antiproliferative activity against human HCT116 cells after 72 hrs by SRB assay. The note with it: HCT-116, 72 h.
Data set [41] has as its system MDA-MB-231. Put plainly: Antiproliferative activity against human MDA-MB-231 cells.
The test system of data set [42] is BT-549. The data set is described as follows: Antiproliferative activity against human BT549 cells.

Take `O=c1[nH]cc(F)c(=O)[nH]1` [FLUOROURACIL]: in data set [1], the inhibition in vivo at 22 mg/kg was 50.4%. For the same compound, the Activity in [2] is recorded as 24.85 g; in data set [3], 24.57 g; in data set [4] it was 25 g; in data set [5] it was “Non-Toxic”; in [6], 26 g.
In the case of `Nc1nccc(-c2c[nH]c3ncc(-c4ccc(F)cc4)cc23)n1`, the concentration at 2 h is 99.6 ng/mL in [7] and 59.1 ng/mL in data set [8]. In [9], this compound registered a t1/2 of 4.4 h. Moreover, the AUC in data set [10] worked out at 504.3 ng·h/mL. In addition, the exposure AUC(0-t) amounted to 244 ng·h/mL in data set [11] and 437 ng·h/mL in data set [13]. This compound also yielded an AUC(0-inf) in [12] of 795 ng·h/mL. In addition, the concentration at 0.25 h is 162 ng/mL in [14] and 311 ng/mL in data set [20]. The compound further gave a half-life in [15] of 2.5 h. The compound also displayed a concentration at 4 h in [16] of 40.7 ng/mL. Also, the clearance in data set [17] was 51.7 mL/min/kg. The figures for the Vd in [18] and in data set [24] were 11.3 L/kg and 63.6 L/kg, respectively. In addition, the values for the concentration at 0.5 h in data set [19] and in data set [21] were 168 ng/mL and 73 ng/mL, respectively. In addition, in data set [22], the TGI result was “Dose-dependent effect”. In data set [23], this compound had a C0 of 1470 ng/mL. In addition, the concentration at 1 h in data set [25] was 61.6 ng/mL; in [26], 132 ng/mL. This compound also yielded a concentration at […] in [27] of 797 ng/mL. The same compound displayed a CL in [28] of 15 mL/min/kg.
The compound `Nc1nccc(-c2c[nH]c3ncccc23)n1` [MERIOLIN 1] registered a concentration at 2 h in [7] of 1 ng/mL. The 50% inhibitory concentration (IC50) in data set [29] was 6 µM; in data set [30], 13 µM; in data set [31] it was 36 µM; in [32], 2.5 µM; in data set [37], 8 µM; in data set [39], 0.03 µM. Moreover, the IC50 in data set [40] came out at 1.8 µM; in data set [41], 6 µM; in [42], 7 µM. The compound also yielded an area under the curve AUC(0-inf) in data set [12] of 46.9 ng·h/mL. In [13], this compound yielded an AUC(0-t) of 46.2 ng·h/mL. In addition, the solubility (thermodynamic) in data set [33] is 87.7 µg/mL (≈ 415 µM); in [34], 89 µg/mL (≈ 421 µM); in data set [35], 95.8 µg/mL (≈ 454 µM); in data set [38], 352 µg/mL (≈ 1670 µM). This compound also showed a half-life in data set [15] of 0.47 h. In data set [36], this compound gave a concentration at 4 h of 0.8 ng/mL. In addition, the clearance in data set [17] is 897 mL/min/kg. In data set [18], this compound showed a Vd of 36.5 L/kg. The concentration at 0.5 h in data set [19] is 12.6 ng/mL. The concentration at 0.25 h in [20] came to 34.1 ng/mL. This compound also came in with a C0 in [23] of 230 ng/mL. The concentration at 1 h in data set [26] was determined as 4.5 ng/mL. The concentration at […] in [27] came to 167 ng/mL.
